{"data": "Experimental data collected from several papers", "MMP8": "Neutrophil collagenase (MMP8, Homo sapiens, UniProt P22894)", "Htr1d": "5-hydroxytryptamine receptor 1D (Htr1d, Rattus norvegicus, UniProt P28565)", "CA2": "Carbonic anhydrase 2 (CA2, Homo sapiens, UniProt P00918)", "note": "Each line is one published result; the experiments were not run side by side."}
{"Structure (SMILES)": "O=C(O)Cc1ccccc1Nc1c(Cl)cccc1Cl", "target": "Histone acetyltransferase p300 (EP300, Homo sapiens, UniProt Q09472)", "assay": "enzyme activity, inhibitor, mobility shift", "setting": "1.25 mM", "inhibition": "> 50%"}
{"Structure (SMILES)": "Cn1cc(-c2cc(F)cc(N3CCn4c(cc5c4CCCC5)C3=O)c2CO)cc(Nc2ccc(N3CCN(C4COC4)CC3)cn2)c1=O", "target": "Serine/threonine-protein kinase WNK2 (WNK2, Homo sapiens, UniProt Q9Y3S1)", "assay": "enzyme activity, inhibitor", "setting": "0.1 µM", "inhibition": "-12%"}
{"Structure (SMILES)": "CN(C)C(=O)COC(=O)Cc1ccc(OC(=O)c2ccc(NC(=N)N)cc2)cc1", "target": "MMP8", "assay": "enzyme activity, inhibitor", "setting": "10 µM", "inhibition": "33%"}
{"Structure (SMILES)": "Cc1ncc(C)n2nc(/C=C/c3nc(N4CCCC4)cc(N4CCOCC4)n3)nc12", "target": "Htr1d", "assay": "ligand displacement", "setting": "10 µM", "inhibition": "-1%"}
{"Structure (SMILES)": "COc1cc(Nc2ncc(F)c(Nc3ccc4c(n3)NC(=O)C(C)(C)O4)n2)cc(OC)c1OC", "target": "Receptor-interacting serine/threonine-protein kinase 4 (RIPK4, Homo sapiens, UniProt P57078)", "assay": "binding", "setting": "10 µM", "inhibition": "96%"}
{"Structure (SMILES)": "c1ccc(C(NCCNC(c2ccccc2)c2ccccc2)c2ccccc2)cc1", "target": "CA2", "assay": "enzyme activity, inhibitor", "setting": "10 µM", "inhibition": "-7%"}
{"Structure (SMILES)": "Cn1cc(-c2cccc(N3CCc4c(sc5c4CC(C)(C)C5)C3=O)c2CO)cc(Nc2ccncn2)c1=O", "target": "G protein-coupled receptor kinase 3 (GRK3, Homo sapiens, UniProt P35626)", "assay": "enzyme activity, inhibitor", "setting": "1 µM", "inhibition": "16%"}
{"Structure (SMILES)": "COCc1c(-c2cc3cc(C)cc(OC)c3s2)c2c(N)ncnn2c1CN1CCNC(=O)C1", "target": "CA2", "assay": "enzyme activity, inhibitor", "setting": "10 µM", "inhibition": "44%"}
{"Structure (SMILES)": "C#Cc1n[nH]c2c(-c3cn([C@@H](C)c4ccccn4)c(=O)[nH]c3=O)cc(F)cc12", "target": "cAMP-dependent protein kinase catalytic subunit alpha (PRKACA, Homo sapiens, UniProt P17612)", "assay": "enzyme activity, inhibitor", "setting": "0.1 µM", "inhibition": "5.1%"}
{"Structure (SMILES)": "COc1ccc(S(=O)(=O)N(CC(=O)NO)CC(C)C)cc1", "target": "MMP8", "assay": "enzyme activity, inhibitor", "setting": "1 µM", "inhibition": "91%"}
{"Structure (SMILES)": "CC(C)=CCCC1(C)C=Cc2c(O)c3c(c(CC=C(C)C)c2O1)OC12C(=CC4CC1C(C)(C)OC2(C/C=C(/C)C(=O)O)C4O)C3=O (stereo not shown)", "target": "N-lysine methyltransferase KMT5A (KMT5A, Homo sapiens, UniProt Q9NQR1)", "assay": "cell-free assay", "setting": "10 µM", "inhibition": "7%"}
{"Structure (SMILES)": "O=C(Nc1cccnn1)N1CCN([C@@H]2CCOc3cc(C(F)(F)F)ccc32)CC1", "target": "Htr1d", "assay": "cell-free assay", "setting": "20 µM", "inhibition": "4%"}
{"Structure (SMILES)": "CCN(CC)CCCC[C@H](NC(=O)[C@H](CC(C)C)NC(=O)[C@H](C)NC(=O)[C@H](Cc1ccccc1)NC(=O)c1ccc(C(C)(C)C)cc1)C(=O)N[C@@H](CO)C(=O)OC", "target": "Cholecystokinin receptor type A (CCKAR, Homo sapiens, UniProt P32238)", "assay": "ligand displacement, radioligand", "setting": "10 µM", "inhibition": "33%"}
